Activity calls are given as the source filed them. The calls are words filed in the database; no cut-off is given here.
Tests used:
HEK293 [1] = assay: Cytotoxicity against HEK293 cells after 48 hrs by MTT assay; type: functional; details: Homo sapiens, HEK293, 48 h; read-out: LC50 (the source's name)
Outline: (§1)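 Cells seeded at 10,000 per well and exposed to increasing compound concentrations for 48 h. After a PBS wash, MTT (2.5 mg/mL) was added for 6 h at 37 °C, then detergent (10% NP-40, 4 mM HCl), and absorbance was read at 570 nm. LC50 is the concentration causing 50% cell death. Values are means of three independent experiments.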

Vero = assay: Cytotoxicity against african green monkey Vero cells after 48 hrs by MTT assay; type: cell-based; details: chlorocebus sabaeus; outline: as §1
[2] = Retention time of the compound by HPLC method; type: physicochemical
MCF7 [3] = assay: Cytotoxicity against human MCF7 cells; type: functional
Outline: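 MTT viability: 10,000 cells/well, 48 h exposure to increasing concentrations, MTT 2.5 mg/mL for 6 h at 37 °C, NP-40/HCl solubilization, absorbance 570 nm. MCF-7 in DMEM with 10% FBS; MCF-10A normal cells run alongside. LC50 from three independent experiments.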

HEK293 [4] = assay: Induction of apoptosis in HEK293 cells assessed as apoptotic nuclei formation at 10 uM after 48 hrs by DAPI staining based fluorescence microscopy; type: functional, cell-based; details: Homo sapiens
HEK293 [5] = assay: Induction of cell death in HEK293 cells at 15 to 20 uM after 48 hrs by DAPI staining based fluorescence microscopy; type: functional; details: Homo sapiens
HEK293 [6] = assay: Induction of apoptosis in HEK293 cells at 5 to 20 uM after 48 hrs by DAPI staining based fluorescence microscopy; type: functional, cell-based; details: Homo sapiens
MCF7 [7] = assay: Cytotoxicity against human MCF7 cells after 48 hrs by MTT assay; type: functional; details: MCF7, 48 h, read-out: LC50 (the source's name); outline: as §1
[8] = Cytotoxicity against human MCF10A cells after 48 hrs by MTT assay; type: cell-based; details: mcf-10a; outline: as §1
HEK293 [9] = assay: Induction of apoptosis in HEK293 cells at 5 uM after 48 hrs by propidium iodide staining based flow cytometry (reference value: 24.26 +/- 0.8%); type: functional, Homo sapiens
HEK293 [10] = assay: Induction of apoptosis in HEK293 cells at 10 uM after 48 hrs by propidium iodide staining based flow cytometry (reference value: 24.26 +/- 0.8%); type: functional, Homo sapiens
HEK293 [11] = assay: Induction of apoptosis in HEK293 cells at 15 uM after 48 hrs by propidium iodide staining based flow cytometry (reference value: 24.26 +/- 0.8%); type: functional, Homo sapiens
HEK293 [12] = assay: Induction of apoptosis in HEK293 cells at 20 uM after 48 hrs by propidium iodide staining based flow cytometry (reference value: 24.26 +/- 0.8%); type: functional, Homo sapiens
HEK293 [13] = assay: Induction of cell cycle arrest in HEK293 cells assessed as accumulation at G1 phase at 5 uM after 48 hrs by propidium iodide staining based flow cytometry (reference value: 53.21 +/- 0.8%); type: functional, Homo sapiens
HEK293 [14] = assay: Induction of cell cycle arrest in HEK293 cells assessed as accumulation at G1 phase at 10 uM after 48 hrs by propidium iodide staining based flow cytometry (reference value: 53.21 +/- 0.8%); type: functional, Homo sapiens
HEK293 [15] = assay: Induction of cell cycle arrest in HEK293 cells assessed as accumulation at G1 phase at 15 uM after 48 hrs by propidium iodide staining based flow cytometry (reference value: 53.21 +/- 0.8%); type: functional, Homo sapiens
HEK293 [16] = assay: Induction of cell cycle arrest in HEK293 cells assessed as accumulation at G1 phase at 20 uM after 48 hrs by propidium iodide staining based flow cytometry (reference value: 53.21 +/- 0.8%); type: functional, Homo sapiens
HEK293 [17] = assay: Induction of cell cycle arrest in HEK293 cells assessed as accumulation at S phase at 5 uM after 48 hrs by propidium iodide staining based flow cytometry (reference value: 19.9 +/- 0.5%); type: functional, Homo sapiens
HEK293 [18] = assay: Induction of cell cycle arrest in HEK293 cells assessed as accumulation at S phase at 10 uM after 48 hrs by propidium iodide staining based flow cytometry (reference value: 19.9 +/- 0.5%); type: functional, Homo sapiens
HEK293 [19] = assay: Induction of cell cycle arrest in HEK293 cells assessed as accumulation at S phase at 15 uM after 48 hrs by propidium iodide staining based flow cytometry (reference value: 19.9 +/- 0.5%); type: functional, Homo sapiens
HEK293 [20] = assay: Induction of cell cycle arrest in HEK293 cells assessed as accumulation at S phase at 20 uM after 48 hrs by propidium iodide staining based flow cytometry (reference value: 19.9 +/- 0.5%); type: functional, Homo sapiens
HEK293 [21] = assay: Induction of cell cycle arrest in HEK293 cells assessed as accumulation at G2/M phase at 5 uM after 48 hrs by propidium iodide staining based flow cytometry (reference value: 2.63 +/- 0.7%); type: functional, Homo sapiens
HEK293 [22] = assay: Induction of cell cycle arrest in HEK293 cells assessed as accumulation at G2/M phase at 10 uM after 48 hrs by propidium iodide staining based flow cytometry (reference value: 2.63 +/- 0.7%); type: functional, Homo sapiens
HEK293 [23] = assay: Induction of cell cycle arrest in HEK293 cells assessed as accumulation at G2/M phase at 15 uM after 48 hrs by propidium iodide staining based flow cytometry (reference value: 2.63 +/- 0.7%); type: functional, Homo sapiens
HEK293 [24] = assay: Induction of cell cycle arrest in HEK293 cells assessed as accumulation at G2/M phase at 20 uM after 48 hrs by propidium iodide staining based flow cytometry (reference value: 2.63 +/- 0.7%); type: functional, Homo sapiens
HEK293 [25] = assay: Induction of apoptosis in HEK293 cells at 20 uM after 48 hrs by propidium iodide staining based flow cytometry relative to untreated control; type: functional, Homo sapiens
HEK293 [26] = assay: Increase in caspase-3 expression in HEK293 cells at LC50 level after 48 hrs by immunocytochemistry; type: functional, cell-based; details: Homo sapiens
[27] = biological target: T1, Nuclear factor NF-kappa-B complex (Homo sapiens) (UniProt Q00653+P19838+Q04206); assay: Inhibition of NFkappaB (unknown origin) expressed in HEK293 cells assessed as reduction in transcriptional activity after 48 hrs by luciferase reporter gene assay; type: cell-based
Outline: (§2)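 HEK-293 at 70% confluence transfected by calcium phosphate with NF-kB luciferase ([…]) and b-Gal ([…]) plasmids, 6–8 h, then fresh serum medium 12 h; treated 48 h, lysed, luciferase read and normalized to b-galactosidase. Three independent experiments.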

[28] = biological target: T1, Nuclear factor NF-kappa-B complex (Homo sapiens); assay: Inhibition of NFkappaB (unknown origin) expressed in HEK293 cells assessed as reduction in transcriptional activity at 10 uM after 48 hrs by luciferase reporter gene assay; type: cell-based; outline: as §2
HEK293 [29] = assay: Increase in Bax expression in HEK293 cells at LC50 level after 48 hrs by Western blot method; type: functional, cell-based; details: Homo sapiens
HEK293 [30] = assay: Reduction in Bcl-xL expression in HEK293 cells at LC50 level after 48 hrs by Western blot method; type: functional, cell-based; details: Homo sapiens
HEK293 [31] = assay: Increase in PARP cleavage in HEK293 cells at LC50 level after 48 hrs by Western blot method; type: functional, cell-based; details: Homo sapiens
HEK293 [32] = assay: Increase in p53 expression in HEK293 cells at LC50 level after 48 hrs by Western blot method; type: functional, cell-based; details: Homo sapiens
HEK293 [33] = assay: Reduction in NFkappaB expression in HEK293 cells at LC50 level after 48 hrs by Western blot method; type: functional, cell-based; details: Homo sapiens
HEK293 [34] = assay: Increase in Bax expression in p53 deficient HEK293 cells at LC50 level after 48 hrs by Western blot method; type: functional, cell-based; details: Homo sapiens
HEK293 [35] = assay: Reduction in Bcl-xL expression in p53 deficient HEK293 cells at LC50 level after 48 hrs by Western blot method; type: functional, cell-based; details: Homo sapiens
HEK293 [36] = assay: Increase in PARP cleavage in p53 deficient HEK293 cells at LC50 level after 48 hrs by Western blot method; type: functional, cell-based; details: Homo sapiens
HEK293 [37] = assay: Increase in p53 expression in p53 deficient HEK293 cells at LC50 level after 48 hrs by Western blot method; type: functional, cell-based; details: Homo sapiens
HEK293 [38] = assay: Reduction in NFkappaB expression in p53 deficient HEK293 cells at LC50 level after 48 hrs by Western blot method; type: functional, cell-based; details: Homo sapiens
[39] = Binding affinity to GC-28 DNA (unknown origin) minor groove by DAPI staining based spectrophotometry
Outline: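 DAPI–DNA complex fluorescence read at 460 nm emission band; test compound added to the preformed complex and loss of fluorescence followed.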

T1 sequence (P19838 whole entry, looked up): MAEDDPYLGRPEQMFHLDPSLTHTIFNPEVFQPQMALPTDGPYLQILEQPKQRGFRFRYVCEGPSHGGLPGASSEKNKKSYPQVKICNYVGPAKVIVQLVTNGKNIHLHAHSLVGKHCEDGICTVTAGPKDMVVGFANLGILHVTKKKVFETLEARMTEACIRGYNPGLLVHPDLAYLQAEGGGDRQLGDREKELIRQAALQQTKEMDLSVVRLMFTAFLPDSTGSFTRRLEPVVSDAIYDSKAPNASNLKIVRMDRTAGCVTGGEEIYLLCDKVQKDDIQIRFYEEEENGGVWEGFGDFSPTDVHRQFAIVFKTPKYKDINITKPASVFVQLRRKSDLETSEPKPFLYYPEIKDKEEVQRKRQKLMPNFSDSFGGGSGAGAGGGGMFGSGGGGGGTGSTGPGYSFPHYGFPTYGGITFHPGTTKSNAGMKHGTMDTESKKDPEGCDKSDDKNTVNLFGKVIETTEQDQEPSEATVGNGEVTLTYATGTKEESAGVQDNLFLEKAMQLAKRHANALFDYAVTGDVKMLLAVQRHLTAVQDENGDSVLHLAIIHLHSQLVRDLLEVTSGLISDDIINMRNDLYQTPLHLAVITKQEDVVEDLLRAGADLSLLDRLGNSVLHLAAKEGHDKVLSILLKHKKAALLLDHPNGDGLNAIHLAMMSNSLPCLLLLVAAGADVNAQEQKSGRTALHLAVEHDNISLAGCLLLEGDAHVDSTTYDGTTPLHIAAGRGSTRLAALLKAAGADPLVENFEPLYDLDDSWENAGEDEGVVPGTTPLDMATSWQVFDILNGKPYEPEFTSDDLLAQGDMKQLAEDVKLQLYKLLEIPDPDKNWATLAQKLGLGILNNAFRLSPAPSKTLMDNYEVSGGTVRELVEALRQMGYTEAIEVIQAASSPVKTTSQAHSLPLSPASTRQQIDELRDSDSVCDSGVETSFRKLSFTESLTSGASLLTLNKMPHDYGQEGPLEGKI
T1 sequence (Q00653 whole entry, looked up): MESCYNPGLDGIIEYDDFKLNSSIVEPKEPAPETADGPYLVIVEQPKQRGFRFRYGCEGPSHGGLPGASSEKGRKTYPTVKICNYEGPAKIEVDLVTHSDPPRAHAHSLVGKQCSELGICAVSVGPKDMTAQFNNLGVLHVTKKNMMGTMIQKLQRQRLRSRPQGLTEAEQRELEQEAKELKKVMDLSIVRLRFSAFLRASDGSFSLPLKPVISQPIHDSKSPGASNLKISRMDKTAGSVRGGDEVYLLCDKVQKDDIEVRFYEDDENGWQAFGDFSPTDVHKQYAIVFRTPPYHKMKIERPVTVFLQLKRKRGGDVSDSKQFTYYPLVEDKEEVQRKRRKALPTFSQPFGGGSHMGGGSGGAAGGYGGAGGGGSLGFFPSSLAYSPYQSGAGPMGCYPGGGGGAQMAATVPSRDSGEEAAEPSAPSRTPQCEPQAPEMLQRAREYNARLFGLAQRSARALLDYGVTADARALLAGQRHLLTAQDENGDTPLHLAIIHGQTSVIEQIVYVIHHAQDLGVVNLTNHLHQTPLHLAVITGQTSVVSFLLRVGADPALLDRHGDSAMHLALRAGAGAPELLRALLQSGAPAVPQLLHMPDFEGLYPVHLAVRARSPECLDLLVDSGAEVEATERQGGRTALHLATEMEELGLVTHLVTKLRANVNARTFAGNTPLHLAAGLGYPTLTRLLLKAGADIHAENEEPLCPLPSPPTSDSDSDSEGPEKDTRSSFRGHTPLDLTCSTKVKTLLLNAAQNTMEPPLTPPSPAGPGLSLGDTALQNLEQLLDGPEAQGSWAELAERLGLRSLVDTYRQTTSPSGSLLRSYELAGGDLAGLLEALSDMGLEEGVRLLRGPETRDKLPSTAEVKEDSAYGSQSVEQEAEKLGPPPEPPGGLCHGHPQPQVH
T1 sequence (Q04206 whole entry, looked up): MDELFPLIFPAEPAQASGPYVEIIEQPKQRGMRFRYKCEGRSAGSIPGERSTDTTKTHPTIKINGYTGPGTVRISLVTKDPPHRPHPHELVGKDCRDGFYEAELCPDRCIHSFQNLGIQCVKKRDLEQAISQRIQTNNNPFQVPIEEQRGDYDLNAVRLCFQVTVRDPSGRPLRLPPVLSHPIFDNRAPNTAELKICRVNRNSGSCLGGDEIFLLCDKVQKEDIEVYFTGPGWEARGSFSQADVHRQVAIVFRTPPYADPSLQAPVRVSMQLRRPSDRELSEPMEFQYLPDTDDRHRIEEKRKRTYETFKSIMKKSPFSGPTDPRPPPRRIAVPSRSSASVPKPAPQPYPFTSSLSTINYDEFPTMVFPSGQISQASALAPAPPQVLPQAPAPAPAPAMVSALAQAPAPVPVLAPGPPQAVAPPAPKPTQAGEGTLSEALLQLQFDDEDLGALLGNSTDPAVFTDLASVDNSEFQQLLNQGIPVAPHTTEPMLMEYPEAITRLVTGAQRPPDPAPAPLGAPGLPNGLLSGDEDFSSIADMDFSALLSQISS

C[C@]1(CO)[C@H]2CC[C@@]3(CO3)[C@@H](C/C=C3/C(=O)OC[C@H]3OC(=O)CBr)[C@]2(C)CC[C@H]1O
CC50 (HEK293 [1]): 16 µM | LC50 (Vero): 29 µM | Retention_time [2]: 27.8 min

C=C1CC[C@@H]2[C@]3(C)COC(C)(C)O[C@@H]3CC[C@@]2(C)[C@@H]1C/C=C1/C(=O)OC[C@H]1OC(=O)CI
CC50 (HEK293 [1]): 20 µM | LC50 (Vero): 48 µM

C[C@]1(CO)[C@H]2CC[C@]3(CO3)[C@@H](C/C=C3/C(=O)OC[C@H]3OC(=O)CBr)[C@]2(C)CC[C@H]1O
CC50 (HEK293 [1]): 24 µM | LC50 (Vero): 32 µM | Retention_time [2]: 27.2 min

C=C1CC[C@@H]2[C@](C)(CO)[C@H](O)CC[C@@]2(C)[C@@H]1C/C=C1/C(=O)OC[C@H]1OC(C)=O
GI50 (MCF7 [3]): 5.49 µM

C[C@]1(CO)[C@H]2CC[C@@]3(CO3)[C@@H](C/C=C3/C(=O)OC[C@H]3OC(=O)CI)[C@]2(C)CC[C@H]1O
Activity (HEK293 [4]): Active | Activity (HEK293 [5]): Active | Activity (HEK293 [6]): Dose-dependent effect | CC50 (HEK293 [1]): 12 µM | LC50 (Vero): 30 µM | CC50 (MCF7 [7]): 7 µM | LC50 [8]: > 40 µM | Retention_time [2]: 31.4 min | Activity (HEK293 [9]): 62.05% | Activity (HEK293 [10]): 77.99% | Activity (HEK293 [11]): 79.55% | Activity (HEK293 [12]): 92.93% | Activity (HEK293 [13]): 25.38% | Activity (HEK293 [14]): 15.61% | Activity (HEK293 [15]): 14.98% | Activity (HEK293 [16]): 5.37% | Activity (HEK293 [17]): 9.87% | Activity (HEK293 [18]): 4.98% | Activity (HEK293 [19]): 4.63% | Activity (HEK293 [20]): 1.18% | Activity (HEK293 [21]): 2.7% | Activity (HEK293 [22]): 1.41% | Activity (HEK293 [23]): 1.31% | Activity (HEK293 [24]): 0.52% | fold change (FC) (HEK293 [25]): >6 | Activity (HEK293 [26]): Active | inhibition [27]: Dose-dependent effect | fold change (FC) [28]: 5 | Activity (HEK293 [29]): Active | Activity (HEK293 [30]): Active | Activity (HEK293 [31]): Active | Activity (HEK293 [32]): Active | Activity (HEK293 [33]): Active | Activity (HEK293 [34]): inactive | Activity (HEK293 [35]): inactive | Activity (HEK293 [36]): inactive | Activity (HEK293 [37]): inactive | Activity (HEK293 [38]): inactive | Activity [39]: Active

C=C1CC[C@@H]2[C@](C)(CO)[C@H](O)CC[C@@]2(C)[C@@H]1C/C=C1/C(=O)OC[C@H]1OC(=O)CCl
CC50 (HEK293 [1]): 20 µM | LC50 (Vero): 25 µM | Retention_time [2]: 23.2 min

C=C1CC[C@@H]2[C@](C)(CO)[C@H](O)CC[C@@]2(C)[C@@H]1C/C=C1/C(=O)OC[C@H]1O [ANDROGRAPHOLIDE]
CC50 (HEK293 [1]): 25 µM | LC50 (Vero): < 40 µM | CC50 (MCF7 [7]): 16 µM | LC50 [8]: > 40 µM | Activity (HEK293 [26]): Active | Activity (HEK293 [29]): Active | Activity (HEK293 [30]): Active | Activity (HEK293 [31]): Active | Activity (HEK293 [32]): Active | Activity (HEK293 [33]): Active | Activity (HEK293 [34]): inactive | Activity (HEK293 [35]): inactive | Activity (HEK293 [36]): inactive | Activity (HEK293 [37]): inactive | Activity (HEK293 [38]): inactive
